These results are taken from ChEMBL document CHEMBL4177719, “Synthesis and evaluation of biaryl derivatives for structural characterization of selective monoamine oxidase B inhibitors toward Parkinson's disease therapy” (Bioorg Med Chem, 2018).

The target in assay [1] is T1, Amine oxidase [flavin-containing] B (Homo sapiens, UniProt P27338).
T1 sequence (P27338 whole entry): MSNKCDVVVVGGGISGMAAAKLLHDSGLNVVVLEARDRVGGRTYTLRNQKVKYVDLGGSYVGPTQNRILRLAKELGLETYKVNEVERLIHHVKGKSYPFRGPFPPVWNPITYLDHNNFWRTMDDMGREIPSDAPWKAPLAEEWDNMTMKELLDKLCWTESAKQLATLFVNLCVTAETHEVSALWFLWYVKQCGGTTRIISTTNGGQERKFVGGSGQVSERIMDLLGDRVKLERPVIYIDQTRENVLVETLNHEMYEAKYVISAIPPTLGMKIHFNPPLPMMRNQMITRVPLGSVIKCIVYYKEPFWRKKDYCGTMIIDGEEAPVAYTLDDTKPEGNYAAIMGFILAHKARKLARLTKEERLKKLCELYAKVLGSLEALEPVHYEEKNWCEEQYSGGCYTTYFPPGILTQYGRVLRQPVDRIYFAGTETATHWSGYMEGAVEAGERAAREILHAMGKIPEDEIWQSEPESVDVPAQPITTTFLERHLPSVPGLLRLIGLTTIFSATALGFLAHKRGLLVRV
The experiment in a line: Inhibition of recombinant human MAO-B using benzylamine as substrate preincubated for 15 mins followed by substrate addition measured after 20 mins by amplex red reagent based spectrophotometric assay.

The target of assay [2] is T2, Amine oxidase [flavin-containing] A (Homo sapiens, UniProt P21397).
T2 sequence (P21397 whole entry): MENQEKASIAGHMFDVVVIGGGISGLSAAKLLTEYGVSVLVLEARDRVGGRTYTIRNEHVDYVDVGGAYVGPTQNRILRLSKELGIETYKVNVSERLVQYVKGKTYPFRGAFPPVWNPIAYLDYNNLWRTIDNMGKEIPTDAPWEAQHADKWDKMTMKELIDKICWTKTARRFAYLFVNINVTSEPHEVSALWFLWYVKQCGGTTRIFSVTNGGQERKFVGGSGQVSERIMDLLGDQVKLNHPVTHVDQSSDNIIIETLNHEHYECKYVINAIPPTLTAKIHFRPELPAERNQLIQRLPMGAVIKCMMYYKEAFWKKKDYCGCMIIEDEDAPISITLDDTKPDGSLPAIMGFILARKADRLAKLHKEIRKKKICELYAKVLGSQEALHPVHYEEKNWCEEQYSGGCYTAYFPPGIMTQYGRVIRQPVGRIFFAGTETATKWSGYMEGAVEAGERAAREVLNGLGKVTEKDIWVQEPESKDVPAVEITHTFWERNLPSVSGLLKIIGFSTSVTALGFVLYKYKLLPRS
Put plainly: Inhibition of recombinant human MAO-A using p-tyramine as substrate preincubated for 15 mins followed by substrate addition measured after 20 mins by amplex red reagent based spectrophotometric assay. The method in brief: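 Recombinant human MAO-A with compounds at final 10⁻⁵–10 µM, preincubated 15 min at 37 °C in 50 mM sodium phosphate, pH 7.4. Reaction started by adding 200 µM Amplex Red, 2 U/mL horseradish peroxidase and 2 mM p-tyramine. IC50 came from dose-response curves in quadruplicate, as mean ± S.E.M.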

The species entered for assay [3] is Homo sapiens. Put plainly: Selectivity index, ratio of IC50 for recombinant human MAO-A to IC50 for recombinant human MAO-B.

SMILES strings stand for the structures.

With `NCCc1ccc(-c2cccc(C(F)(F)F)c2)cc1`, the concentration for half-maximal inhibition (IC50) in assay [1] was 1.57 µM; in assay [2], above 10 µM. Moreover, the Ratio IC50 in assay [3] was above 6.4.

As for `NC(=O)c1ccc(OCc2ccccc2C(F)(F)F)cc1`, the half-inhibitory concentration (IC50) in assay [1] was 2.02 µM; in assay [2] it was above 100 µM. Also, in assay [3], the Ratio IC50 was above 49.

Consider `NCc1ccc(OCc2cccc(F)c2)cc1`, for which the 50% inhibitory concentration (IC50) in assay [1] is 0.926 µM; in assay [2], above 100 µM. The Ratio IC50 in assay [3] was above 100.

In the case of `NCc1ccc(OCc2ccccc2)cc1`, the IC50 in assay [1] is 3.23 µM; in assay [2], above 100 µM. For the same compound, the Ratio IC50 in assay [3] was above 31.

Turning to `NCc1ccc(OCc2ccccc2C(F)(F)F)cc1`, the IC50 in assay [1] was 3.15 µM; in assay [2] it was above 100 µM. In assay [3], the Ratio IC50 is above 32.

On to `NCCc1ccc(OCc2cccc(C(F)(F)F)c2)cc1`, for which the IC50 in assay [1] is 0.11 µM; in assay [2], above 100 µM. The Ratio IC50 in assay [3] was above 900.

Turning to `COc1cccc(COc2ccc(CN)cc2)c1`, the half-inhibitory concentration (IC50) was 0.175 µM in assay [1] and above 30 µM in assay [2]. In addition, in assay [3], the Ratio IC50 is above 170.

With `NCCc1ccc(-c2ccccc2F)cc1`, the IC50 in assay [1] and in assay [2] was above 10 µM throughout.

With `COc1ccc(COc2ccc(CN)cc2)cc1`, the values for the IC50 in assay [1] and in assay [2] were 0.283 µM and above 100 µM, respectively. In assay [3], the Ratio IC50 is above 350.

Take `COc1ccc(-c2ccc(CCN)cc2)cc1`: the IC50 in assay [1] was 5.76 µM; in assay [2], above 10 µM. Besides, the Ratio IC50 in assay [3] is above 1.7.

For `NCc1ccc(OCc2ccccc2F)cc1`, the IC50 in assay [1] is 1.46 µM; in assay [2], above 100 µM. For the same compound, in assay [3], the Ratio IC50 is above 68.

In the case of `NCCc1ccc(-c2ccc(Cl)cc2)cc1`, the concentration for half-maximal inhibition (IC50) in assay [1] is 0.625 µM; in assay [2], above 10 µM. Besides, the Ratio IC50 in assay [3] is above 16.

As to `NCCc1ccc(-c2cccc(Cl)c2)cc1`, the IC50 in assay [1] is 2.11 µM; in assay [2] it was above 10 µM. Further, the Ratio IC50 in assay [3] was above 4.7.

As to `NCCc1ccc(OCc2ccccc2Cl)cc1`, the IC50 in assay [1] is 2.85 µM; in assay [2], above 10 µM. For the same compound, the Ratio IC50 in assay [3] is above 3.5.

Regarding `NCCc1ccc(OCc2ccc(Cl)cc2)cc1`, the IC50 in assay [1] is 0.059 µM; in assay [2], above 100 µM. Besides, the Ratio IC50 in assay [3] is above 1600.

`NC(=O)c1ccc(OCc2cccc(F)c2)cc1`: the half-maximal inhibitory concentration (IC50) in assay [1] was 1.55 µM; in assay [2] it was above 100 µM. Besides, the Ratio IC50 in assay [3] is above 65.

For `NC(=O)c1ccc(OCc2ccc(C(F)(F)F)cc2)cc1`, the half-maximal inhibitory concentration (IC50) in assay [1] was 0.642 µM; in assay [2], above 100 µM. The Ratio IC50 in assay [3] was above 150.

With `Nc1ccc(OCc2ccc(F)cc2)cc1`, the results for the IC50 in assay [1] and in assay [2] were 3.32 µM and above 100 µM, respectively. In assay [3], the Ratio IC50 is above 30.

As for `NCc1ccc(OCc2ccc(C(F)(F)F)cc2)cc1`, the IC50 is 0.136 µM in assay [1] and above 100 µM in assay [2]. For the same compound, the Ratio IC50 in assay [3] was above 730.

Consider `NCc1ccc(OCc2ccc(F)cc2)cc1`, for which the IC50 in assay [1] was 0.452 µM; in assay [2] it was above 100 µM. The Ratio IC50 in assay [3] was above 220.

As for `Nc1ccc(OCc2ccccc2C(F)(F)F)cc1`, the IC50 is above 10 µM in assay [1] and above 100 µM in assay [2].

For `NCCc1ccc(-c2ccc(F)cc2)cc1`, the half-maximal inhibitory concentration (IC50) is 6.81 µM in assay [1] and above 10 µM in assay [2]. For the same compound, the Ratio IC50 in assay [3] was above 1.5.

For the compound `NCc1ccc(OCc2cccc(C(F)(F)F)c2)cc1`, the IC50 in assay [1] is 0.387 µM; in assay [2] it was above 100 µM. Moreover, the Ratio IC50 in assay [3] is above 250.

Turning to `Nc1ccc(OCc2ccccc2F)cc1`, the values for the concentration for half-maximal inhibition (IC50) in assay [1] and in assay [2] were above 10 µM and above 30 µM, respectively.

`CC(=O)N[C@H]1CC(=O)N(c2ccc(OCc3cccc(F)c3)cc2)C1` [SEMBRAGILINE]: the IC50 in assay [1] amounted to 0.016 µM.

As to `COc1ccc(CN[C@@H](C)C(N)=O)cc1`, the half-maximal inhibitory concentration (IC50) in assay [1] and in assay [2] was above 10 µM in each case.

`NCCc1ccc(-c2cccc(F)c2)cc1`: the IC50 in assay [1] and in assay [2] was above 10 µM in each case.
